Drawing on ChEMBL document CHEMBL2440064, “Synthesis and biological evaluation of 2-amino-5-aryl-3-benzylthiopyridine scaffold based potent c-Met inhibitors” (Bioorg Med Chem, 2013), this text covers inhibition for 1 compound.

SMILES strings stand for the structures. Active and inactive are the calls of the source. The calls are words filed in the database; no cut-off is given here.

The experiment addresses TPR/MET fusion protein (Mus musculus) (UniProt P16056+F6ZDS4). Briefly: Inhibition of TPR/Met in mouse NIH3T3 cells assessed as inhibition of p44/42 phosphorylation at 0.08 to 10 uM after 2 hrs by Western blotting analysis. Format: cell-based. The method, boiled down:
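Cells grown to exponential phase, treated with compound 2 h at 37°C, lysed in 1× SDS sample buffer, resolved on 10% SDS-PAGE and transferred to nitrocellulose for immunoblotting.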

Chain of TPR/MET fusion protein (Mus musculus) (F6ZDS4 whole entry partner, the tested form may be a part): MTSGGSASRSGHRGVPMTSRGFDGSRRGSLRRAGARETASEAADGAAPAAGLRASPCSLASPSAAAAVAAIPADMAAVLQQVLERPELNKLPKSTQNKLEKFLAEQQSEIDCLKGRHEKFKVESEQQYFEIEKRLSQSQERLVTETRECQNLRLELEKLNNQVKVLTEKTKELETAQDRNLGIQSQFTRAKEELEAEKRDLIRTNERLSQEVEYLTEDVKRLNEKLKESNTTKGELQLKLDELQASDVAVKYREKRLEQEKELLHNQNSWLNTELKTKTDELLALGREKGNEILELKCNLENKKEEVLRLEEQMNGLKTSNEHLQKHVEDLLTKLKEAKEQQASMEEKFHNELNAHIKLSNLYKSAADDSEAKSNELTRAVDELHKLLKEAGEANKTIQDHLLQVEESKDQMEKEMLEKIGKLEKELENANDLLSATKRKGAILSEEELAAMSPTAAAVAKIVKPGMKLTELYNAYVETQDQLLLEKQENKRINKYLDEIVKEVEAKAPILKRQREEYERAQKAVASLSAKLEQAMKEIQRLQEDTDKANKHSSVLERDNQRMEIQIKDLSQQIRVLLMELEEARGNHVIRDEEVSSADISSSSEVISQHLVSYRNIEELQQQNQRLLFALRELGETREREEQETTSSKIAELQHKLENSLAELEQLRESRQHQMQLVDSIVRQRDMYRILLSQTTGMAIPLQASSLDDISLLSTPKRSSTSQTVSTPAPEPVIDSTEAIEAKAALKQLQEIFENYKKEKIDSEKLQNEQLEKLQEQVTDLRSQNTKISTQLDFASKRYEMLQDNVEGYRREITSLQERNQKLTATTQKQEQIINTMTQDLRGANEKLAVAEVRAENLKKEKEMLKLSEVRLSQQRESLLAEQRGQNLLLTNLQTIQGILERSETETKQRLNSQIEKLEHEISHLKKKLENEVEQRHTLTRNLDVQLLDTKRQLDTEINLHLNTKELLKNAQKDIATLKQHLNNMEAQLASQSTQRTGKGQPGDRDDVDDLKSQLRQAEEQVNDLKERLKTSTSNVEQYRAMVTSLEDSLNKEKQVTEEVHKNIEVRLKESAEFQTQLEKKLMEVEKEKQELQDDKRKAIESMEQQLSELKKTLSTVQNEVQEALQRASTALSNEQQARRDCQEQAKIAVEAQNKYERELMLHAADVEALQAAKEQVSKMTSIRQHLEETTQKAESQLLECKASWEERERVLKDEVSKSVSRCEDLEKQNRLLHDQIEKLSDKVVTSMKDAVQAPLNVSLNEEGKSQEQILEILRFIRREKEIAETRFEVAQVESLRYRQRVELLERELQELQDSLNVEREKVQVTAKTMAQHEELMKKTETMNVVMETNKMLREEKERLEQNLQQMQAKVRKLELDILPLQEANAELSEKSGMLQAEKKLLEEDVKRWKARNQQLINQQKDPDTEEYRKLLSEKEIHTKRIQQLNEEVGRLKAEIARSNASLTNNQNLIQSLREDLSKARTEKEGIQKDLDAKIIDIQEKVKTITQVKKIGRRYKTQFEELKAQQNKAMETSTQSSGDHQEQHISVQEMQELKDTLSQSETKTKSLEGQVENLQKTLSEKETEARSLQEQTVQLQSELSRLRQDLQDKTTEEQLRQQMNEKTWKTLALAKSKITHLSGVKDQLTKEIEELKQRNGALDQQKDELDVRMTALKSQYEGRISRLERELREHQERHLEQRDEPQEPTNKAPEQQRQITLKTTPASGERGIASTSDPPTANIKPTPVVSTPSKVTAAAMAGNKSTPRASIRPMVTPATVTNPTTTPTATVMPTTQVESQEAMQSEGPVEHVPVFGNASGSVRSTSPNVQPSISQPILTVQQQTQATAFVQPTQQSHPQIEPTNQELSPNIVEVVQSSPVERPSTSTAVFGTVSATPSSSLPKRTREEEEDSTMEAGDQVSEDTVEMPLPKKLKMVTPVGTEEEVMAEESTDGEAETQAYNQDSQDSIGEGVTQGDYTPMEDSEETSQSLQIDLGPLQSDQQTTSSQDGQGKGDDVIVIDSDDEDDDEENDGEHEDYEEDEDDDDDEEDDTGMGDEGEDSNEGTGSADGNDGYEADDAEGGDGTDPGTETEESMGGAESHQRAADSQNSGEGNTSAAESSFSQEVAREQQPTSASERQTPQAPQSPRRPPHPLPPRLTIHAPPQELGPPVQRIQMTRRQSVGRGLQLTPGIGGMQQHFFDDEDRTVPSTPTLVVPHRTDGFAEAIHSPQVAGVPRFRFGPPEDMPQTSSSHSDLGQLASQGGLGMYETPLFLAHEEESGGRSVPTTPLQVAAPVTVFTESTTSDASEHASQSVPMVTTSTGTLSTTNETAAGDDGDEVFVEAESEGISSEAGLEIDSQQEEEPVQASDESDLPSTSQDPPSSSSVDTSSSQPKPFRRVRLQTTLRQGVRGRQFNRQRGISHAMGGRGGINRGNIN
Chain of TPR/MET fusion protein (Mus musculus) (P16056 25-1379 limits assumed): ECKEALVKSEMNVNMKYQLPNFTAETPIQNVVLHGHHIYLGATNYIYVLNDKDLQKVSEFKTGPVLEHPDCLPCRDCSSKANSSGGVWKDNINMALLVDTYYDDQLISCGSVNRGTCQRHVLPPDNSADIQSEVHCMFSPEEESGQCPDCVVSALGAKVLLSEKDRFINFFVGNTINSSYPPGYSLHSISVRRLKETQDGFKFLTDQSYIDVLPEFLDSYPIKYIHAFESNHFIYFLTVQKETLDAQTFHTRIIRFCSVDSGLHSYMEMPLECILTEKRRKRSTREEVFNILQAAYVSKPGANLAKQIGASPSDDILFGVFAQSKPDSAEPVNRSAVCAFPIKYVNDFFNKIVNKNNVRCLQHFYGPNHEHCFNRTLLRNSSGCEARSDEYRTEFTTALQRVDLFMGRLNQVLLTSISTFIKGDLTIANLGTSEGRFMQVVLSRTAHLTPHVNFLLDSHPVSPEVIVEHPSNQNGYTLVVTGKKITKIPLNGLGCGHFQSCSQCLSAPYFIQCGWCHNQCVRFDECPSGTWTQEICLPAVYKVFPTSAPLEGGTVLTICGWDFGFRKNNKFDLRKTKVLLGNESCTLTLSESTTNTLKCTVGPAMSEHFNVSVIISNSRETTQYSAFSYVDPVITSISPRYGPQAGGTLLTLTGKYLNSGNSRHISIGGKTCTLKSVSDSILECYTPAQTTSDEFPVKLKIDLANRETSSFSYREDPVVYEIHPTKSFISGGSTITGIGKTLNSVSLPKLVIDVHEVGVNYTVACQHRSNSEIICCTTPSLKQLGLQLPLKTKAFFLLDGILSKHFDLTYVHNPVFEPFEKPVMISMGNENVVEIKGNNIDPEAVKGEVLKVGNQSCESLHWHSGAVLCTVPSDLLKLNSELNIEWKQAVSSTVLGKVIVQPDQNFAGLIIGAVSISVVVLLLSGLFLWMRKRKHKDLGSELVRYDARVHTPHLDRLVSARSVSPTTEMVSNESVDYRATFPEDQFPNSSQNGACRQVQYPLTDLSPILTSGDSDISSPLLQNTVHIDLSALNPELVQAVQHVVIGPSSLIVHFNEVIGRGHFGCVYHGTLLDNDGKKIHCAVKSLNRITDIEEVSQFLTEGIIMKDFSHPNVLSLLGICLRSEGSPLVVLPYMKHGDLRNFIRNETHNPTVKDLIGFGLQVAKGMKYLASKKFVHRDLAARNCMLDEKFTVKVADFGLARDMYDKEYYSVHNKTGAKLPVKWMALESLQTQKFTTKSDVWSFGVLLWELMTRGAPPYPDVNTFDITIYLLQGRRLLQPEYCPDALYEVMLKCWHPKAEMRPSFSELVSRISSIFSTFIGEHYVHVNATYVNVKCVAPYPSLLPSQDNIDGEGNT

Take `C[C@@H](Sc1cc(-c2cnn(C3CCNCC3)c2)cnc1N)c1c(Cl)ccc(F)c1Cl`: the inhibition entry was “Active”.
